Screening results as filed in PubChem BioAssay.
Most compounds without a hit are left out; they make up all but 0.79% or so of the library.
hIAP act: human IAP activation; P09923; purified human IAP, CDP-Star luminescence, 30 min; active compounds read high; 1 = vehicle-only enzyme, 0 = enzyme-free background; activation factor at 10 µM; actives 0.16% (n = 330,000);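 active = activation factor of the enzyme at least 2-fold when tested at 20 µM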
Target sequence (P09923 whole entry, looked up): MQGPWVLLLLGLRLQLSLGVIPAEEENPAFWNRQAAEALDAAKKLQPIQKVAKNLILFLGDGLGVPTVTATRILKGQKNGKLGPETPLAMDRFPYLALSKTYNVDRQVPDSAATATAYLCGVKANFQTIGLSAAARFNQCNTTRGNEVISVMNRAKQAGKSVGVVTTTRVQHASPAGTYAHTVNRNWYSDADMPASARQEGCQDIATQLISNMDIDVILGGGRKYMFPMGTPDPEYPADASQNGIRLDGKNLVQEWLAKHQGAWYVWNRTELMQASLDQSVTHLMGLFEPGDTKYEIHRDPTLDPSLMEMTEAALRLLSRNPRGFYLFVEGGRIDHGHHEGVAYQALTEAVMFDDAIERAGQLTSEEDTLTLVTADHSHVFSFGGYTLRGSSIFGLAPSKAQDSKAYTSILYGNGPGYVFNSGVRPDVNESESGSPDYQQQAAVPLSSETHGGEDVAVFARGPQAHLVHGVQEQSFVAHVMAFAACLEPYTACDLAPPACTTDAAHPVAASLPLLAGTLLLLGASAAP
hIAP block: human IAP inhibition | purified IAP, CDP-Star luminescence, 30 min | AID 2544 | inhibition, % at 10 µM | actives 0.12% (n = 330,000) | P09923;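 active = inhibition reaching a set limit with compound at 10 µM in the primary screen, cut at about 35% in these data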;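 also: plate controls were DMSO wells with enzyme for no effect and no-enzyme buffer wells for full effect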
bIAP activator: intestinal alkaline phosphatase (bovine) activation | activation factor at 20 µM | AID 1016 | purified bovine IAP, CDP-star luminescence, 30 min; active compounds read high; fold of DMSO-control signal, blank-subtracted | actives 0.17% (n = 200,000);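 active = activation factor of 2 or more at 20 µM, a signal rise over negative controls twice the positive control's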
mIAP block: blocks mouse intestinal alkaline phosphatase. purified mouse IAP, CDP-Star luminescence, 30 min. inhibition, % at 10 µM. actives 0.2% (n = 330,000). AID 2806;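 active = inhibition of at least 40% at 10 µM in the primary screen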;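 also: plate controls were DMSO with enzyme for no effect and no enzyme wells for full effect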
mIAP activ: increases mouse intestinal alkaline phosphatase activity. muIAP, CDP-Star luminescence, 30 min; active compounds read high; 1 = vehicle-only enzyme signal, 0 = enzyme-free wells. activation factor at 10 µM. actives 0.24% (n = 330,000). AID 2805;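 active = activation factor of at least 2 at 20 µM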
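System: Mouse IAP enzyme | Also added: CDP-Star substrate | Dosing: Compounds dispensed in DMSO | Schedule: 30 min enzyme-substrate-compound incubation at room temperature | Technique: Chemiluminescence readout | Control set: DMSO-only wells and no-enzyme negative control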
bIAP inhibitor: intestinal alkaline phosphatase (bovine) inhibition. purified bovine IAP, CDP-star luminescence, 30 min. inhibition, % at 20 µM. 190,000 tested, under 10 active. AID 1019;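 active = over 50% inhibition of intestinal alkaline phosphatase at 20 µM in the single-dose screen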
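Assay system: bovine IAP enzyme; medium: DEA buffer 100 mM, pH 9.8, with MgCl2 1.0 mM, ZnCl2 0.02 mM; doses: 20 µM single dose; incubation: enzyme reaction for 30 min at room temperature; detection: CDP-star luminescence signal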
An asterisk follows results filed as active; i = inactive; / = no result given.

SMILES | hIAP act | hIAP block | bIAP activator | mIAP block | mIAP activ | bIAP inhibitor
CCOC(=O)c1ccc(NC(=S)NCc2ccc(F)cc2)cc1 | 0.942 | 5.8 | / | -130.6 | 2.31* | /
N#CC1=C(S)N(c2ccccc2)C(c2ccc(-c3cc(Cl)ccc3Cl)o2)NC1=O (stereo not drawn) | 0.948 | 5.2 | 2* | 16.5 | 0.835 | -101.1
Cc1ccc(-c2nc3c(c(=O)c4ccccc4n3C)c(=O)n2Cc2ccco2)cc1 | 0.875 | 12.5 | / | -4.8 | 1.05 | /
CCn1c(SCCN2CCCCC2)nnc1-c1ccc(S(=O)(=O)N2CCOCC2)cc1 | 0.743 | 25.7 | 1.1 | -0.6 | 1.01 | -10.2
CC(=O)c1ccc(N=Nc2ccc(N(C)C)cc2)cc1 | 1.16 | -16.2 | 0.9 | 3.4 | 0.966 | 9.9
Cc1ccc(S(=O)(=O)Nc2ccccc2C(=O)N2CCCC2)cc1 | 0.879 | 12.1 | / | 1.4 | 0.986 | /
CCOc1ccc(NS(=O)(=O)c2ccc(NS(=O)(=O)c3ccc(SC)cc3)cc2)cc1 | 0.995 | 0.5 | 0.9 | 10.6 | 0.894 | 14.1
O=[N+]([O-])c1ccc(N2CCN(S(=O)(=O)c3ccccc3[N+](=O)[O-])CC2)cc1N1CCc2ccccc2C1 | 1.04 | -3.6 | 1.1 | 9.1 | 0.909 | -5.9
Cc1ccc(C2(C)NC(=O)N(CC(=O)c3ccc(Cl)s3)C2=O)cc1 (stereo not drawn) | 1.05 | -5.5 | 2* | 15.0 | 0.85 | -97.2
Cc1cc(C)cc(NC(=S)NCCN(C2CCCCC2)C2CCCC2)c1 | 1.29 | -28.7 | 0.4 | -106.5 | 2.06* | /
CN(Cc1cccs1)c1nc(-c2cccnc2)nc2ccccc12 | 1 | -0.4 | 0.8 | 6.7 | 0.933 | 16.0
O=C(CSc1ccccc1)Nc1ccc(S(=O)(=O)NCC2CCCO2)cc1 (stereo not drawn) | 0.96 | 4.0 | 1 | 13.4 | 0.866 | 3.3
Cn1c(=O)[nH]c(=O)c2c1nc(NCCCn1ccnc1)n2Cc1ccccc1 | 1.23 | -23.1 | 2.5* | -10.6 | 1.11 | -147.6
Cc1ccc(NC(=S)NCCN(C2CCCCC2)C2CCCC2)cc1 | 1.12 | -12.5 | 0.4 | -59.2 | 1.59 | /
COCCNc1ccc(N2C(=O)CCCC2=O)cc1[N+](=O)[O-] | 0.916 | 8.4 | 0.8 | 4.9 | 0.951 | 21.5
CN(C)S(=O)(=O)c1cccc(NC(=S)NC23CC4CC(CC(C4)C2)C3)c1 | 1.14 | -13.9 | / | -174.3 | 2.74* | /
COc1ccc(CCNC(=O)c2cc(-c3ccccc3O)n[nH]2)cc1OC | 0.944 | 5.6 | 2* | -91.3 | 1.91 | -104.0
CCOC(=O)/C(N=Nc1sc(C(=O)OCC)c(C)c1C(=O)OCC)=C(\C)O | 0.835 | 16.5 | 0.8 | 11.9 | 0.881 | 19.4
CC1=NN(c2ccccc2)C(=O)/C1=C/c1c(O)n(-c2ccc(F)c(Cl)c2)[nH]c1=O | 0.797 | 20.3 | 0.9 | 10.4 | 0.896 | 9.3
CN(C)c1ccc(CN(Cc2ccco2)C(=O)c2ccco2)cc1 | 0.932 | 6.8 | / | -10.7 | 1.11 | /
COc1ccccc1-c1cc(SC)c(C#N)c(=O)o1 | 0.91 | 9.0 | 0.9 | 12.6 | 0.874 | 6.1
CCOC(=O)C1=NN(C(C)=O)C2(CC(=O)N(c3ccc(C)c(C)c3)C2=O)C1 (stereo not drawn) | 1.12 | -11.6 | 0.9 | 1.5 | 0.985 | 6.9
CC(C)CNC(=O)COC(=O)c1cc(S(=O)(=O)N(C)C)ccc1N1CCCC1 | 1.11 | -10.7 | 1 | 3.1 | 0.969 | 4.1
CC1CCN(C(C(=O)Nc2ccc3c(c2)OCO3)c2ccccc2)CC1 (stereo not drawn) | 0.833 | 16.7 | 2.7* | -18.5 | 1.19 | -166.8
CC(N=Cc1cc([N+](=O)[O-])ccc1O)c1ccccc1 (stereo not drawn) | 1.1 | -9.6 | 0.9 | -2.0 | 1.02 | 8.0
SMILES | hIAP act | hIAP block | bIAP activator | mIAP block | mIAP activ | bIAP inhibitor
CCOc1cc(/C=C2/N=C(C)C(C(=O)OC)=C2O)ccc1O | 0.832 | 16.8 | 0.4 | 42.2* | 0.578 | /
O=C1CC(c2ccccc2)c2c(O)cc(O)cc2O1 (stereo not drawn) | 0.94 | 6.0 | 0.9 | -2.8 | 1.03 | 14.3
CC1(C)Cc2c(sc3[nH]c(=S)n(Cc4ccco4)c(=O)c23)CO1 | 0.896 | 10.4 | 1 | 23.0 | 0.77 | 4.0
Cc1ccc(NC(=O)C2CCN(S(=O)(=O)c3ccc(N4CCCC4=O)cc3)CC2)cc1Cl | 1.81 | -81.4 | / | -162.7 | 2.63* | /
S=C(Nc1ccc(Cl)cc1)NC1CC2CCCC(C1)N2C1CC1 (stereo not drawn) | 1.11 | -11.5 | 1.2 | -163.7 | 2.64* | -19.4
Cc1ccc(C(C)C)c(OCCNC(=S)Nc2cccc3ccccc23)c1 | 1.04 | -4.0 | 0.5 | -130.3 | 2.3* | 46.2
CCCC(=O)Nc1ccc(C(=O)N/N=C/c2ccc([N+](=O)[O-])o2)cc1 | 1.28 | -28.5 | 1.4 | 40.0* | 0.6 | -38.5
O=C(NCc1ccco1)c1cccc2c1C(=O)N(C1CCCCC1)C2 | 1.15 | -14.8 | 1 | 0.4 | 0.996 | -2.1
Cc1ccc(NC(=O)Nc2ccccc2F)cc1S(=O)(=O)N1CCOCC1 | 1.15 | -14.7 | / | -158.2 | 2.58* | /
Cn1cccc1CC(=O)NNC(=S)Nc1ccc(Cl)cc1 | 2.1* | -110.1 | 1 | 4.1 | 0.959 | -4.2
Nc1ccc(S(=O)(=O)NNC(=O)C(=O)NNc2ccccn2)cc1 | 2.66* | -165.6 | 1.3 | 27.2 | 0.728 | -30.0
COc1ccc(NC(=S)NC(=O)/C=C/c2ccco2)c(OC)c1 | 0.894 | 10.6 | / | 8.8 | 0.912 | /
CNC(=S)NC1CC2CCC(C1)N2Cc1ccccc1 (stereo not drawn) | 0.931 | 6.9 | 0.9 | -2.4 | 1.02 | 10.5
Cc1cccc(NC2=NC3(CCCCC3)N=C(N)N2)c1C | 0.949 | 5.0 | 2.7* | -15.7 | 1.16 | -166.6
Cc1ccc(-c2cc(C(=O)N/N=C/c3cccnc3)n[nH]2)o1 | 1.23 | -22.9 | 1 | 8.7 | 0.913 | 0.1
O=C(O)CCC1c2cc3c4cc2OC2Oc5cc6c(cc51)C(CCC(=O)O)c1cc5c7cc1OC(O6)c1cc6cc(c1)Oc1cc(cc(C(=O)O)c1)Oc1cc8cc(c1)C(Oc1cc(c(cc1C5CCC(=O)O)C3CCC(=O)O)OC(O4)c1cc(cc(c1)Oc1cc(cc(C(=O)O)c1)O8)Oc1cc(cc(C(=O)O)c1)Oc1cc(cc2c1)Oc1cc(cc(C(=O)O)c1)O6)O7 (stereo not drawn) | 1.08 | 8.9 | / | 48.5* | 0.967 | /
Cc1cc(OCC(=O)Nc2cccc(S(=O)(=O)N3CCCCC3)c2)ccc1Cl | 1 | -0.5 | / | -207.1 | 3.07* | /
CCc1ccc(C(=O)Nc2ccc(C)c(NS(C)(=O)=O)c2)cc1 | 1.05 | -5.5 | / | -1.9 | 1.02 | /
O=C(Nc1nc(-c2ccco2)c(-c2ccco2)s1)c1cnccn1 | 1.21 | -20.9 | / | 43.6* | 0.564 | /
Cc1csc(NC(=O)Nc2cccc(Cl)c2)n1 | 1.16 | -15.5 | 2.2* | -18.4 | 1.18 | -122.6
C[C@@H]1C=C[C@](Cc2ccccc2)(C(=O)NCCc2c[nH]c3ccccc23)N1C(=O)c1ccccc1 | 0.933 | 6.7 | 2.1* | -27.5 | 1.27 | -111.0
Cc1ccc(S(=O)(=O)Nc2ccc(NC(=O)Nc3cccc(C(F)(F)F)c3)cc2)cc1 | 1.09 | -8.9 | 0.9 | -160.6 | 2.61* | 12.7
Cc1c(CCO)c(=O)n(C)n1C(=O)c1ccc(Cl)cc1 | 1.03 | -3.1 | 0.9 | 4.0 | 0.96 | 6.9
